Reference: ChEMBL document CHEMBL5329174, “Discovery of benzoxazole-thiazolidinone hybrids as promising antibacterial agents against Staphylococcus aureus and Enterococcus species” (RSC Med Chem, 2023)
Converted amounts (≈) assume the structure as drawn.

What was measured:
Escherichia coli = assay: Antibacterial activity against Escherichia coli ATCC 25922 assessed as reduction in bacterial growth; format: functional
How it was run: (§1)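 CLSI broth microdilution in cation-supplemented Mueller–Hinton broth II; overnight starter cultures (37 °C, shaking, 18–24 h) adjusted by OD600 to ~10^6 CFU/mL. Compounds dosed from DMSO stocks (10 mg/mL stock) as two-fold dilutions, 64–0.5 mg/L. Plates held 37 °C, 18–24 h. MIC = lowest concentration without visible growth. Three independent runs, each in duplicate.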

Klebsiella pneumoniae = assay: Antibacterial activity against Klebsiella pneumoniae BAA-1705 assessed as reduction in bacterial growth; format: functional; how it was run: as §1
Acinetobacter baumannii = assay: Antibacterial activity against Acinetobacter baumannii BAA-1605 assessed as reduction in bacterial growth; format: functional; how it was run: as §1
Staphylococcus aureus [1] = assay: Antibacterial activity against Staphylococcus aureus ATCC 29213 assessed as reduction in bacterial growth; format: functional; how it was run: as §1
Pseudomonas aeruginosa = assay: Antibacterial activity against Pseudomonas aeruginosa ATCC 27853 assessed as reduction in bacterial growth; format: functional; how it was run: as §1
[2] = Cytotoxicity against african green monkey Vero cells assessed as reduction in cell viability incubated for 72 hrs by MTT assay; format: toxicity, cell-based; conditions: chlorocebus sabaeus
How it was run: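 Vero (ATCC CCL-81) cells seeded at ~10^3 per well, 37 °C, 5% CO2. After 24 h, compound added at 100–12.5 μg/mL for 72 h. MTT then given for 4 h at 37 °C, formazan dissolved in DMSO, absorbance read at 540 nm. CC50 taken as the concentration giving 50% viability loss; doxorubicin as positive control; triplicate.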

Enterococcus faecalis [3] = assay: Antibacterial activity against vancomycin-susceptible Enterococcus faecalis NR 31887 assessed as inhibition of bacterial growth incubated for 18 to 24 hrs by broth microdilution assay; format: functional; conditions: time 18-24 hrs; how it was run: as §1
Enterococcus faecalis [4] = assay: Antibacterial activity against vancomycin-susceptible Enterococcus faecalis NR 31885 assessed as inhibition of bacterial growth incubated for 18 to 24 hrs by broth microdilution assay; format: functional; conditions: time 18-24 hrs; how it was run: as §1
Enterococcus faecalis [5] = assay: Antibacterial activity against vancomycin-susceptible Enterococcus faecalis NR 31888 assessed as inhibition of bacterial growth incubated for 18 to 24 hrs by broth microdilution assay; format: functional; conditions: time 18-24 hrs; how it was run: as §1
Staphylococcus aureus [6] = assay: Antibacterial activity against vancomycin-resistant Staphylococcus aureus VRS 1 assessed as reduction in bacterial growth; format: functional
How it was run: (§2)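 CLSI broth microdilution in cation-supplemented Mueller–Hinton broth II. Starter cultures were grown overnight at 37 °C with shaking from a single MHA colony, then diluted by OD600 to ~10^6 CFU/mL. Compounds came from 10 mg/mL DMSO stocks and were tested two-fold from 64 to 0.5 mg/L. Plates were incubated 37 °C for 18–24 h. MIC was taken as the lowest concentration with no visible growth. Three independent runs, each in duplicate.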

Staphylococcus aureus [7] = assay: Antibacterial activity against vancomycin-resistant Staphylococcus aureus VRS 4 assessed as reduction in bacterial growth; format: functional; how it was run: as §2
Enterococcus faecalis [8] = assay: Antibacterial activity against vancomycin-susceptible Enterococcus faecalis NR 31886 assessed as inhibition of bacterial growth incubated for 18 to 24 hrs by broth microdilution assay; format: functional; conditions: time 18-24 hrs; how it was run: as §1
Staphylococcus aureus [9] = assay: Antibacterial activity against vancomycin-resistant Staphylococcus aureus VRS 12 assessed as reduction in bacterial growth; format: functional; how it was run: as §2
Enterococcus faecalis [10] = assay: Antibacterial activity against vancomycin-susceptible Enterococcus faecalis NR 31884 assessed as inhibition of bacterial growth incubated for 18 to 24 hrs by broth microdilution assay; format: functional; conditions: time 18-24 hrs; how it was run: as §1
Enterococcus faecium [11] = assay: Antibacterial activity against vancomycin-resistant Enterococcus faecium NR 31909 assessed as inhibition of bacterial growth
Enterococcus faecium [12] = assay: Antibacterial activity against vancomycin-resistant Enterococcus faecium NR 31903 assessed as inhibition of bacterial growth
Enterococcus faecium [13] = assay: Antibacterial activity against vancomycin-resistant Enterococcus faecium NR 31912 assessed as inhibition of bacterial growth

| SMILES | MIC (Escherichia coli) [µg/mL] | MIC (Klebsiella pneumoniae) [µg/mL] | MIC (Acinetobacter baumannii) [µg/mL] | MIC (Staphylococcus aureus [1]) [µg/mL] | MIC (Pseudomonas aeruginosa) [µg/mL] | other results |
| --- | --- | --- | --- | --- | --- | --- |
| O=C1N/C(=N\c2nc3ccccc3o2)S/C1=C\c1ccccc1Cl | > 64 | > 64 | > 64 | 16 (≈ 45 µM) | > 64 | – |
| O=C1N/C(=N\c2nc3ccccc3o2)S/C1=C\c1cccc(F)c1 | > 64 | > 64 | > 64 | 8 (≈ 23.6 µM) | > 64 | – |
| COc1cccc2c1C(=O)c1c(O)c3c(c(O)c1C2=O)C[C@@](O)(C(=O)CO)C[C@@H]3O[C@H]1C[C@H](N)[C@H](O)[C@H](C)O1 [DOXORUBICIN] | – | – | – | – | – | CC50 at 72 h [2]: 10 µg/mL (≈ 18.4 µM) |
| O=C1N/C(=N\c2nc3ccccc3o2)S/C1=C\c1ccco1 | > 64 | > 64 | > 64 | 8 (≈ 25.7 µM) | > 64 | – |
| COc1cccc(/C=C2\S/C(=N/c3nc4ccccc4o3)NC2=O)c1 | > 64 | > 64 | > 64 | > 64 | > 64 | – |
| O=C1N/C(=N\c2nc3ccccc3o2)S/C1=C\c1ccc(Br)cc1 | > 64 | > 64 | > 64 | 32 (≈ 79.9 µM) | > 64 | – |
| O=C1N/C(=N\c2nc3ccccc3o2)S/C1=C\c1cccs1 | > 64 | > 64 | > 64 | 16 (≈ 48.9 µM) | > 64 | – |
| CN[C@H](CC(C)C)C(=O)N[C@H]1C(=O)N[C@@H](CC(N)=O)C(=O)N[C@H]2C(=O)N[C@H]3C(=O)N[C@H](C(=O)N[C@H](C(=O)O)c4cc(O)cc(O)c4-c4cc3ccc4O)[C@H](O)c3ccc(c(Cl)c3)Oc3cc2cc(c3O[C@@H]2O[C@H](CO)[C@@H](O)[C@H](O)[C@H]2O[C@H]2C[C@](C)(N)[C@H](O)[C@H](C)O2)Oc2ccc(cc2Cl)[C@H]1O [VANCOMYCIN] | – | – | – | – | – | MIC (Enterococcus faecalis [3]): 2 µg/mL (≈ 1.38 µM); MIC (Enterococcus faecalis [4]): 2 µg/mL (≈ 1.38 µM); MIC (Enterococcus faecalis [5]): 2 µg/mL (≈ 1.38 µM); MIC (Staphylococcus aureus [6]): > 64 µg/mL; MIC (Staphylococcus aureus [7]): > 64 µg/mL; MIC (Enterococcus faecalis [8]): 2 µg/mL (≈ 1.38 µM); MIC (Staphylococcus aureus [9]): > 64 µg/mL; MIC (Enterococcus faecalis [10]): 2 µg/mL (≈ 1.38 µM) |
| O=C1N/C(=N\c2nc3ccccc3o2)S/C1=C\c1cccc(Cl)c1 | > 64 | > 64 | > 64 | 8 (≈ 22.5 µM) | > 64 | – |
| O=C1N/C(=N\c2nc3ccccc3o2)S/C1=C\c1ccc([N+](=O)[O-])cc1 | > 64 | > 64 | > 64 | > 64 | > 64 | – |
| COc1ccc(/C=C2\S/C(=N/c3nc4ccccc4o3)NC2=O)cc1O | > 64 | > 64 | > 64 | 4 (≈ 10.9 µM) | > 64 | – |
| O=C1N/C(=N\c2nc3ccccc3o2)S/C1=C\c1ccc(Cl)cc1 | > 64 | > 64 | > 64 | 8 (≈ 22.5 µM) | > 64 | – |
| CN(C)c1ccc(O)c2c1C[C@H]1C[C@H]3[C@H](N(C)C)C(O)=C(C(N)=O)C(=O)[C@@]3(O)C(O)=C1C2=O [MINOCYCLINE] | – | – | – | – | – | MIC (Enterococcus faecium [11]): 8 µg/mL (≈ 17.5 µM); MIC (Enterococcus faecalis [3]): 8 µg/mL (≈ 17.5 µM); MIC (Enterococcus faecium [12]): 8 µg/mL (≈ 17.5 µM); MIC (Enterococcus faecalis [4]): 0.5 µg/mL (≈ 1.09 µM); MIC (Enterococcus faecalis [5]): 0.5 µg/mL (≈ 1.09 µM); MIC (Enterococcus faecalis [8]): 0.5 µg/mL (≈ 1.09 µM); MIC (Enterococcus faecalis [10]): 0.5 µg/mL (≈ 1.09 µM); MIC (Enterococcus faecium [13]): 8 µg/mL (≈ 17.5 µM) |
| O=C1CS/C(=N/c2nc3ccccc3o2)N1 | > 64 | > 64 | > 64 | 8 (≈ 34.3 µM) | > 64 | – |
